Test results: ChEMBL document CHEMBL3875169, “Synthesis, in vitro anticancer and antibacterial activities and in silico studies of new 4-substituted 1,2,3-triazole-coumarin hybrids” (Eur J Med Chem, 2016)
pIC50: −log10 of the molar value.

Key:
HepG2 = test: Selectivity index, ratio of IC50 for […] cells to IC50 for human HepG2 cells; assay type: functional
[1] = Growth inhibition of human HeLa cells after 72 hrs by MTT assay; assay type: functional, cell-based
How it was run: (§1)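 Monolayers in DMEM with 10% FBS, 2 mM L-glutamine and penicillin/streptomycin, 37 °C, 5% CO2; 5000 cells/well seeded day 0. Compounds added as five 10-fold dilutions (0.01–100 µM), DMSO ≤0.1%, for 72 h. MTT absorbance converted to percentage growth (NIH formulas); IC50 by linear regression between bracketing concentrations, highest concentration reported with ">" when not reached. Quadruplicate points, three experiments.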

[2] = Induction of apoptosis in human HepG2 cells assessed as early apoptotic cells at 2 times antiproliferative IC50 after 48 hrs by Annexin-V FITC/propidium iodide staining based fluorescence microscopic method (reference value: 0.6%); assay type: functional
[3] = Induction of apoptosis in human HepG2 cells assessed as secondary necrotic cells at 2 times antiproliferative IC50 after 48 hrs by Annexin-V FITC/propidium iodide staining based fluorescence microscopic method (reference value: 5.2%); assay type: functional
[4] = Growth inhibition of human SW620 cells after 72 hrs by MTT assay; assay type: functional, cell-based; details: SW-620, 72 h; how it was run: as §1
[5] = Growth inhibition of human CFPAC-1 cells after 72 hrs by MTT assay; assay type: functional, cell-based; details: CFPAC-1, 72 h; how it was run: as §1
[6] = Induction of apoptosis in human HepG2 cells assessed as late apoptotic cells at 2 times antiproliferative IC50 after 48 hrs by Annexin-V FITC/propidium iodide staining based fluorescence microscopic method (reference value: 0%); assay type: functional
[7] = Growth inhibition of human A549 cells after 72 hrs by MTT assay; assay type: functional, cell-based; details: A549, 72 h; how it was run: as §1
[8] = Growth inhibition of human HepG2 cells after 72 hrs by MTT assay; assay type: functional, cell-based; details: HepG2, 72 h; how it was run: as §1
[9] = Induction of apoptosis in human HepG2 cells assessed as viable cells at 2 times antiproliferative IC50 after 48 hrs by Annexin-V FITC/propidium iodide staining based fluorescence microscopic method (reference value: 94.2%); assay type: functional

For O=c1cc(Cn2cc(Cn3ccc4cc(I)ccc43)nn2)c2ccc(O)cc2o1, the “Ratio IC50” value (HepG2) was 3, the pIC50 [1] was 4.85 and the Activity [2] was 5.8%. The Activity [3] was 0%, the pIC50 [4] was 4.46 and the pIC50 [5] was 4.52. It also gave an Activity [6] of 9.2%, a pIC50 [7] of 4.54 and a pIC50 [8] of 5.07. It also gave an Activity [9] of 85%.
